Measurements from different studies.
Lines come from different studies, so protocols differ. Converted amounts (≈) assume the structure as drawn.
Organism: Mycolicibacterium smegmatis
Effect on: microbial growth

COc1c(N2C[C@@H]3CCCN[C@@H]3C2)c(F)cc2c(=O)c(C(=O)O)cn(C3CC3)c12
MIC90 (ATCC14468): 0.12 µg/mL (≈ 0.299 µM)

CCCCCCCCCc1cn(CCN2CCN(C(=O)c3c(C)nc4sccn34)CC2)nn1
IC50 (72 h): 28.2 µM

O=C(N/N=C/c1ccc([N+](=O)[O-])o1)c1ccc(O)cc1
MIC90 (ATCC14468): > 1000 µg/mL

CCc1ccc(-c2c[nH]c(N)n2)cc1
MIC (ATCC700084 MC^2155; 48 h): 100 µM

CC(C)=CCC/C(C)=C/C(=O)O
IC50 (48 h): > 500 µM

CCCCOc1ccc(-c2c[nH]c(N)n2)cc1
MIC (ATCC700084 MC^2155; 48 h): > 200 µM

Cc1nc2sc3ccccc3n2c1C(=O)N1CCN(Cc2cn(-c3cccc([N+](=O)[O-])c3)nn2)CC1
IC50 (72 h): 44.1 µM

CC(C)=CCC/C(C)=C/COCCNC1C2CC3CC(C2)CC1C3 (stereo not drawn)
IC50 (48 h): ~9 µM

Cc1nc2sccn2c1C(=O)N1CCN(CCn2cc(CSc3nc4ccccc4[nH]3)nn2)CC1
IC50 (72 h): 16.4 µM

NC1C2CC3CC(C2)CC1C3 (stereo not drawn)
IC50 (48 h): > 500 µM

Cc1nc2sc3ccccc3n2c1C(=O)N1CCN(CCn2cc(-c3ccc(C(C)(C)C)cc3)nn2)CC1
IC50 (72 h): 34.6 µM

CO[C@H]1/C=C/O[C@@]2(C)Oc3c(C)c(O)c4c(O)c(c(/C=N/N5CCN(C)CC5)c(O)c4c3C2=O)NC(=O)/C(C)=C\C=C\[C@H](C)[C@H](O)[C@@H](C)[C@@H](O)[C@@H](C)[C@H](OC(C)=O)[C@@H]1C
inhibition zone (disc diffusion; 15 µg/disc): 14 mm
